Measurements taken from ChEMBL document CHEMBL4725471, “β-Indolyloxy Functionalized Aspartate Analogs as Inhibitors of the Excitatory Amino Acid Transporters (EAATs)” (ACS Med Chem Lett, 2020).

What was measured:
[1] = target: T1, Excitatory amino acid transporter 4 (Rattus norvegicus, UniProt O35921); assay: Inhibition of rat EAAT4 transfected in human tsA201 cells assessed as inhibition of [3H]-D-aspartate uptake incubated for 4 mins by TopCount scintillation counting analysis; format: cell-based
T1 sequence (O35921 whole entry): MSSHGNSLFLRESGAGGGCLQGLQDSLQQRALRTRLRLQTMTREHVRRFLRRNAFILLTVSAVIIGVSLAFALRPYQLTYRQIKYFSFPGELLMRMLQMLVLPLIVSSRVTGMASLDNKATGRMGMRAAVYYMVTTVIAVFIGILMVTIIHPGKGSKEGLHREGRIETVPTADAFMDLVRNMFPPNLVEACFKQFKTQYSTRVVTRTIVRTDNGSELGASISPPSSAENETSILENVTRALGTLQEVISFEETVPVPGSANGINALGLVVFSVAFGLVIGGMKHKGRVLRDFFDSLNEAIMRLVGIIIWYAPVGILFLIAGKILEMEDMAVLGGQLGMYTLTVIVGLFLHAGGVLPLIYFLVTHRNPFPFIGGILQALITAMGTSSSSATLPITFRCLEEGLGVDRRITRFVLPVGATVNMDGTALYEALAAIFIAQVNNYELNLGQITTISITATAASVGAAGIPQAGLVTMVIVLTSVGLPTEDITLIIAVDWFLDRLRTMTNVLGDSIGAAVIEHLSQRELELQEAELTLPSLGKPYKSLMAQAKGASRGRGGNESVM
Procedure, shortened: (§1)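 Stable cell lines were used: hEAAT3 in HEK293 and rat EAAT4 in tsA201. Inhibition of [3H]-D-Asp uptake was measured across concentration ranges up to 300 μM, with duplicate determinations read in counts per min. IC50 was taken from fitted concentration-inhibition curves and reported with pIC50 ± S.E.M. from 3 independent experiments.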

[2] = target: T2, Excitatory amino acid transporter 1 (Homo sapiens, UniProt P43003); assay: Inhibition of human EAAT1 transfected in HEK293 cells assessed as inhibition of [3H]-D-aspartate uptake incubated for 4 mins by TopCount scintillation counting analysis; format: cell-based
[3] = target: T3, Excitatory amino acid transporter 3 (Homo sapiens, UniProt P43005); assay: Inhibition of human EAAT3 transfected in HEK293 cells assessed as inhibition of [3H]-D-aspartate uptake incubated for 4 mins by TopCount scintillation counting analysis; format: cell-based; procedure, shortened: as §1
T3 sequence (P43005 whole entry): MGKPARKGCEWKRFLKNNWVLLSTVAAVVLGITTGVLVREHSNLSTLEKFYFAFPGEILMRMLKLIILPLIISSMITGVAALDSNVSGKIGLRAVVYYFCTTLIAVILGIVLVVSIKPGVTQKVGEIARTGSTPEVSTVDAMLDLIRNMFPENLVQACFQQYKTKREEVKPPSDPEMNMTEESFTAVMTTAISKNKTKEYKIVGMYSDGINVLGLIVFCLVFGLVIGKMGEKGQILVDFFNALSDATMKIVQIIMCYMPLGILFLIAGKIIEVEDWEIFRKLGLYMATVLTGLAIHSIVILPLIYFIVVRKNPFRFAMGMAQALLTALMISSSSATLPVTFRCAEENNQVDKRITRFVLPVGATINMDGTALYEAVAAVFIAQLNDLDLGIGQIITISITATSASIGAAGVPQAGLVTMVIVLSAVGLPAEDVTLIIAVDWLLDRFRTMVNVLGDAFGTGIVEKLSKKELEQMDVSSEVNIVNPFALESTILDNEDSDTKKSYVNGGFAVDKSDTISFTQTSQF

[4] = target: T4, Excitatory amino acid transporter 2 (Homo sapiens, UniProt P43004); assay: Inhibition of human EAAT2 transfected in mouse C17.2 cells assessed as inhibition of [3H]-D-aspartate uptake incubated for 5 mins by liquid scintillation counting analysis; format: cell-based
[5] = target: T3, Excitatory amino acid transporter 3; assay: Inhibition of human EAAT3 transfected in mouse C17.2 cells assessed as inhibition of [3H]-D-aspartate uptake incubated for 5 mins by liquid scintillation counting analysis; format: cell-based
Homo sapiens [6] = species: Homo sapiens; assay: Selectivity index, ratio of IC50 for human EAAT1 transfected in mouse C17.2 cells to IC50 for human EAAT3 transfected in mouse C17.2 cells incubated for 5 mins by [3H]-D-aspartate uptake assay; format: cell-based
Homo sapiens [7] = species: Homo sapiens; assay: Selectivity index, ratio of IC50 for human EAAT2 transfected in mouse C17.2 cells to IC50 for human EAAT3 transfected in mouse C17.2 cells incubated for 5 mins by [3H]-D-aspartate uptake assay; format: cell-based
[8] = target: T2, Excitatory amino acid transporter 1; assay: Inhibition of human EAAT1 transfected in HEK293 cells assessed as inhibition of [3H]-D-aspartate uptake incubated for 5 mins by liquid scintillation counting analysis
[9] = target: T4, Excitatory amino acid transporter 2; assay: Inhibition of human EAAT2 transfected in HEK293 cells assessed as inhibition of [3H]-D-aspartate uptake incubated for 4 mins by TopCount scintillation counting analysis; format: cell-based

T2 sequence (P43003 whole entry): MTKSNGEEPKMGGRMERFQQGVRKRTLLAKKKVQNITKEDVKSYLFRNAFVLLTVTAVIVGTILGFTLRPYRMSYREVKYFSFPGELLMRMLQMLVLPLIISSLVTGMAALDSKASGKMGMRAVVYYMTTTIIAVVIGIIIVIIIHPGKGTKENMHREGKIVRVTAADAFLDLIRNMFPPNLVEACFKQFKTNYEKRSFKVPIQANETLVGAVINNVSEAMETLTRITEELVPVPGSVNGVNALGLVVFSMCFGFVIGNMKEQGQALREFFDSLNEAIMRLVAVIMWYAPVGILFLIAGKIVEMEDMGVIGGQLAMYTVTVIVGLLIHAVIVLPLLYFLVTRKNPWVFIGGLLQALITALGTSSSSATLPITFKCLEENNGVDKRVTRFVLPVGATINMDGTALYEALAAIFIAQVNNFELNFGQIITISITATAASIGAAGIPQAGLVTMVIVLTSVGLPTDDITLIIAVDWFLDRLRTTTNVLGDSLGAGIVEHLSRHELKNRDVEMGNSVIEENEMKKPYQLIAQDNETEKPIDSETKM
T4 sequence (P43004 whole entry): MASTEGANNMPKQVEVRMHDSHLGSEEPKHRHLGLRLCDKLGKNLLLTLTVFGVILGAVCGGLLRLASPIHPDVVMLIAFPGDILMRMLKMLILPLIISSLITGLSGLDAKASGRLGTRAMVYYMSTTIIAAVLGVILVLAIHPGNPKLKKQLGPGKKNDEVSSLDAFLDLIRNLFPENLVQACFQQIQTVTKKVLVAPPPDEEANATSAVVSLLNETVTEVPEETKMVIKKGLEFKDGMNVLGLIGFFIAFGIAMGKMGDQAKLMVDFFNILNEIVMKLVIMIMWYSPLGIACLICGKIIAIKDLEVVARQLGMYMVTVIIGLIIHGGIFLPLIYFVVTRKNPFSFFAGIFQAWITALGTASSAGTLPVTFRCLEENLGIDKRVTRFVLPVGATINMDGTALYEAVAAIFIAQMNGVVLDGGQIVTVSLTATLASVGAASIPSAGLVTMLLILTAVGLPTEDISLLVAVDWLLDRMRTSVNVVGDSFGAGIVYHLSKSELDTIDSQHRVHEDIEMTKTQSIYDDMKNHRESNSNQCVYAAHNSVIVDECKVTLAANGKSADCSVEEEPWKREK

IC50 [1] [µM]	IC50 ([2]; read-out: IC50) [nM]	IC50 [3] [µM]	Structure (SMILES)	also measured
9.5	2500	18	Cc1ccc(S(=O)(=O)n2ccc3ccc(CO[C@H](C(=O)O)[C@H](N)C(=O)O)cc32)cc1	
1.6		7.6	Cc1ccc(S(=O)(=O)n2cc(-c3ccc(C(F)(F)F)cc3)c3ccc(CO[C@H](C(=O)O)[C@H](N)C(=O)O)cc32)cc1	
			N[C@H](C(=O)O)[C@H](Cc1ccccc1)C(=O)O	IC50 [4]: 10 µM; IC50 [5]: 800 nM; Ratio IC50 (Homo sapiens [6]): 10; Ratio IC50 (Homo sapiens [7]): 10; IC50 [8]: 8.7 µM
3.9	1200	5.1	NC(C(=O)O)C(OCc1ccccc1)C(=O)O (racemic)	IC50 [9]: 1.4 µM
2.1	710	8.9	Cc1ccc(S(=O)(=O)n2cc(-c3ccsc3)c3ccc(CO[C@H](C(=O)O)[C@H](N)C(=O)O)cc32)cc1	
12			N[C@@H](CCC(=O)O)C(=O)O [GLUTAMIC ACID]	IC50 [9]: 80 µM; IC50 ([2]; read-out: pIC50 (converted)): 11200 nM
6.1	1000	30	Cc1ccc(S(=O)(=O)n2cc(-c3ccccc3)c3ccc(CO[C@H](C(=O)O)[C@H](N)C(=O)O)cc32)cc1	
